Source: ChEMBL document CHEMBL1124875, “Brain targeting of anti-HIV nucleosides: synthesis and in vitro and in vivo studies of dihydropyridine derivatives of 3'-azido-2',3'-dideoxyuridine and 3'-azido-3'-deoxythymidine” (J Med Chem, 1990)

Columns and labels:
[1] = (§1) Half life of the compound; assay type: ADME
[2] = In vitro anti-HIV activity was determined in peripheral blood mononuclear cells.; assay type: functional, Homo sapiens
in vivo [3] = conditions: serum
[4] = as §1; assay type: functional
[5] = serum
Mus musculus [6] = species on record: Mus musculus; assay: In vitro degradation rate constant Mouse brain hom; assay type: ADME
Summary of the method: (§2)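 Prodrug added from DMSO standard to an initial 50 or 10 µg/mL in one of four media at 37 °C with shaking: fresh human serum, fresh mouse serum, mouse brain homogenate (1:1 g/mL in physiological phosphate buffer), or phosphate buffer pH 7.4. Sampled 0–10 h. Dihydropyridine, quaternary salt and parent drug were measured by ion-pair HPLC at 260 nm. k is the terminal-phase ln(concentration)–time regression slope, with the associated half-life.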

[7] = Half life in phosphate buffer at pH 7.4; assay type: ADME; summary of the method: as §2
[8] = Half life in Human serum; assay type: ADME, organism-based; summary of the method: as §2
[9] = In vitro degradation rate constant in phosphate buffer at pH 7.4; assay type: ADME; summary of the method: as §2
[10] = Half life in Mouse serum; assay type: ADME, organism-based; summary of the method: as §2
[11] = Half life in Mouse brain hom; assay type: ADME, organism-based; conditions: brain homogenate; summary of the method: as §2
Homo sapiens = species on record: Homo sapiens; assay: In vitro degradation rate constant in Human serum; assay type: ADME; summary of the method: as §2
in vivo [12] = conditions: brain
Mus musculus [13] = species on record: Mus musculus; assay: In vitro degradation rate constant in Mouse serum; assay type: ADME; summary of the method: as §2
[14] = Relative brain exposure of the compound

Row | T1/2 [1] [h] | EC50 ([2]; Homo sapiens) [nM] | AUC (in vivo [3]) [ng·h/mL] | AUC [ng·h/mL] | half-life [1] [h] | AUC [5] [ng·h/mL] | Rate constant (Mus musculus [6]) [h⁻¹] | half-life [7] [h] | half-life [8] [h] | Rate constant [9] [h⁻¹] | half-life [10] [h] | half-life [11] [h] | Rate constant (Homo sapiens) [h⁻¹] | AUC (in vivo [12]) [ng·h/mL] | Rate constant (Mus musculus [13]) [h⁻¹] | Rel brain exposure [14] | EC50 [2] [nM] | Structure (SMILES) | T1/2 [4] [h]
1 | 0.84 | 200 | 25800 | 2090 | – | – | – | – | – | – | – | – | – | – | – | – | – | [N-]=[N+]=N[C@H]1C[C@H](n2ccc(=O)[nH]c2=O)O[C@@H]1CO (stereo in doubt; form 2) [NAVURIDINE] | –
2 | – | 2 | 26600 | – | 0.54 | 25380 | – | – | – | – | – | – | – | – | – | – | – | Cc1cn([C@H]2C[C@H](N=[N+]=[N-])[C@@H](CO)O2)c(=O)[nH]c1=O [ZIDOVUDINE] | 15.8
3 | – | – | 600 | – | – | – | 0.41 | 1.25 | 34.6 | 0.55 | 1.08 | 1.69 | 0.02 | 1290 | 0.64 | – | – | Cc1cn([C@H]2C[C@H](N=[N+]=[N-])[C@@H](COC(=O)c3ccc[n+](C)c3)O2)c(=O)[nH]c1=O.[I-] | –
4 | – | 1.6 | 1270 | – | – | – | 3.89 | 3.23 | 7.7 | 0.21 | 1.4 | 0.18 | 0.09 | – | 0.49 | – | – | Cc1cn([C@H]2C[C@H](N=[N+]=[N-])[C@@H](COC(=O)C3=CN(C)C=CC3)O2)c(=O)[nH]c1=O | –
5 | – | – | 1210 | – | – | – | 1.07 | 0.87 | 4.95 | 0.8 | 0.51 | 0.65 | 0.14 | 3910 | 1.36 | – | – | C[n+]1cccc(C(=O)OC[C@H]2O[C@@H](n3ccc(=O)[nH]c3=O)C[C@@H]2N=[N+]=[N-])c1.[I-] | –
6 | 4.34 | – | – | 11430 | – | 25790 | – | – | – | – | – | – | – | – | – | 5.47 | – | [N-]=[N+]=N[C@H]1C[C@H](n2ccc(=O)[nH]c2=O)O[C@@H]1CO (stereo in doubt; form 1) [NAVURIDINE] | –
7 | – | – | 4430 | – | – | – | 4.15 | 2.13 | 4.33 | 0.33 | 0.56 | 0.17 | 0.16 | – | 1.24 | – | 1000 | CN1C=CCC(C(=O)OC[C@H]2O[C@@H](n3ccc(=O)[nH]c3=O)C[C@@H]2N=[N+]=[N-])=C1 | –
